Laboratory results published in ChEMBL document CHEMBL2440012, “Design, synthesis and anticonvulsant properties of new N-Mannich bases derived from 3-phenylpyrrolidine-2,5-diones” (Bioorg Med Chem, 2013).
Activity calls are given as the source filed them. The rule behind the calls is not given here.

Key:
[1] = tested on: Rattus norvegicus; experiment: Anticonvulsant activity in po dosed albino Sprague-Dawley rat assessed as protection against maximal electroshock-induced seizures; format: functional
[2] = tested on: Mus musculus; experiment: Anticonvulsant activity against 6 Hz psychomotor seizure in ip dosed albino CF1 mouse by minimal clonic seizure test; format: functional
[3] = tested on: Mus musculus; experiment: Neurotoxicity in ip dosed albino CF1 mouse assessed as time to peak effect by rotorod test; format: toxicity, organism-based; conditions: in vivo
[4] = tested on: Rattus norvegicus; experiment: Anticonvulsant activity in albino Sprague-Dawley rat assessed as protection against maximal electroshock-induced seizures at 30 mg/kg, po measured after 1 hr; format: functional
Procedure, shortened: (§1)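 Male Sprague-Dawley rats, four per group, dosed p.o. at 30 mg/kg in 0.5% methylcellulose/water suspension; MES test at 0.25, 0.5, 1, 2 and 4 h, motor impairment examined in parallel; number of rats out of four protected.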

[5] = tested on: Mus musculus; experiment: Neurotoxicity in ip dosed albino CF1 mouse assessed as minimum motor impairment in half or more animals measured after 0.5 hrs by rotorod test; format: toxicity, organism-based; conditions: in vivo
Procedure, shortened: (§2)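 Male CF-1 mice given ip suspension in 0.5% methylcellulose/water at 30, 100 and 300 mg/kg; MES, scPTZ (pentylenetetrazole 85 mg/kg sc, CD97 dose for clonic seizures ≥5 s) and rotarod (inability to hold balance 1 min in each of three trials) assessed at 0.5 and 4 h; value is minimum dose active in half or more animals.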

[6] = tested on: Mus musculus; experiment: Anticonvulsant activity in ip dosed albino CF1 mouse assessed as protection against maximal electroshock-induced seizures in half or more animals measured after 4 hrs; format: functional; conditions: read-out: MED; procedure, shortened: as §2
[7] = tested on: Mus musculus; experiment: Anticonvulsant activity against 6 Hz psychomotor seizure in ip dosed albino CF1 mouse assessed as time to peak effect by minimal clonic seizure test; format: functional
[8] = tested on: Mus musculus; experiment: Anticonvulsant activity in albino CF1 mouse assessed as assessed as protection against 6 Hz psychomotor seizure at 75 mg/kg, ip after 0.5 hr by minimal clonic seizure test; format: functional; conditions: route intraperitoneal
Procedure, shortened: (§3)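 Male CF-1 mice, groups of four, dosed ip in 0.5% methylcellulose/water suspension, then challenged by 6-Hz corneal stimulation at 32 mA (0.2 ms pulses, 3 s, constant current) at 0.25, 0.5, 1, 2 or 4 h; count of mice out of four protected from stunned posture/clonic seizure.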

[9] = tested on: Rattus norvegicus; experiment: Anticonvulsant activity in albino Sprague-Dawley rat assessed as protection against maximal electroshock-induced seizures at 30 mg/kg, po measured after 4 hrs; format: functional; procedure, shortened: as §1
[10] = tested on: Rattus norvegicus; experiment: Protection index, ratio of TD50 for neurotoxicity in po dosed albino Sprague-Dawley rat by rotorod test to ED50 for anticonvulsant activity in po dosed albino Sprague-Dawley rat by MES test; format: functional
[11] = tested on: Rattus norvegicus; experiment: Anticonvulsant activity in po dosed albino Sprague-Dawley rat assessed as protection against subcutaneous pentylenetetrazole-induced convulsion; format: functional
[12] = Neurotoxicity in po dosed albino Sprague-Dawley rat assessed as minimum motor impairment by rotorod test; format: toxicity, organism-based; conditions: in vivo
[13] = tested on: Rattus norvegicus; experiment: Anticonvulsant activity in albino Sprague-Dawley rat assessed as protection against maximal electroshock-induced seizures at 30 mg/kg, po measured after 2 hrs; format: functional; procedure, shortened: as §1
[14] = tested on: Mus musculus; experiment: Neurotoxicity in albino CF1 mouse assessed as minimum motor impairment at 300 mg/kg, ip measured after 4 hrs by rotorod test; format: toxicity, organism-based; design: dose 300 mg/kg, route intraperitoneal; conditions: in vivo; procedure, shortened: as §2
[15] = Neurotoxicity in ip dosed albino CF1 mouse by rotorod test; format: toxicity, organism-based; conditions: in vivo
[16] = tested on: Mus musculus; experiment: Protection index, ratio of TD50 for neurotoxicity in ip dosed albino CF1 mouse by rotorod test to ED50 for anticonvulsant activity in ip dosed albino CF1 mouse by 6 Hz psychomotor seizure test; format: functional
[17] = tested on: Mus musculus; experiment: Anticonvulsant activity in albino CF1 mouse assessed as assessed as protection against 6 Hz psychomotor seizure at 75 mg/kg, ip after 2 hrs by minimal clonic seizure test; format: functional; conditions: route intraperitoneal; procedure, shortened: as §3
[18] = tested on: Mus musculus; experiment: Anticonvulsant activity in albino CF1 mouse assessed as assessed as protection against 6 Hz psychomotor seizure at 75 mg/kg, ip after 0.25 hr by minimal clonic seizure test; format: functional; conditions: route intraperitoneal; procedure, shortened: as §3
[19] = tested on: Mus musculus; experiment: Anticonvulsant activity in albino CF1 mouse assessed as assessed as protection against 6 Hz psychomotor seizure at 75 mg/kg, ip after 1 hr by minimal clonic seizure test; format: functional; conditions: route intraperitoneal; procedure, shortened: as §3
[20] = tested on: Mus musculus; experiment: Anticonvulsant activity in ip dosed albino CF1 mouse assessed as protection against maximal electroshock-induced seizures in half or more animals measured after 0.5 hr; format: functional; conditions: read-out: MED; procedure, shortened: as §2
[21] = tested on: Rattus norvegicus; experiment: Protection index, ratio of TD50 for neurotoxicity in po dosed albino Sprague-Dawley rat by rotorod test to ED50 for anticonvulsant activity in po dosed albino Sprague-Dawley rat by scPTZ test; format: functional
Procedure, shortened: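 Male Sprague-Dawley rats, compound suspended in 0.5% methylcellulose/water and given orally; tested at the time of peak effect. scPTZ: 70 mg/kg pentylenetetrazole sc; the end-point is clonic seizures lasting at least 5 s. Rotarod: motor impairment is failure to keep balance for 1 min in each of three trials. Groups of at least eight rats received several doses until at least three points fell within 10–90% effect. ED50, TD50 and 95% confidence intervals were derived by regression; PI = TD50/ED50.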

[22] = tested on: Mus musculus; experiment: Toxicity in albino CF1 mouse assessed as myoclonic jerks at 300 mg/kg, ip measured after 0.5 hr by rotorod test; format: organism-based; design: dose 300 mg/kg, route intraperitoneal; conditions: in vivo
[23] = tested on: Mus musculus; experiment: Anticonvulsant activity in albino CF1 mouse assessed as assessed as protection against 6 Hz psychomotor seizure at 75 mg/kg, ip after 4 hrs by minimal clonic seizure test; format: functional; conditions: route intraperitoneal; procedure, shortened: as §3
[24] = tested on: Mus musculus; experiment: Anticonvulsant activity in albino CF1 mouse assessed as protection against subcutaneous pentylenetetrazole-induced convulsion at 300 mg/kg, ip measured after 0.5 hrs; format: functional, organism-based; design: dose 300 mg/kg; procedure, shortened: as §2
[25] = tested on: Rattus norvegicus; experiment: Anticonvulsant activity in albino Sprague-Dawley rat assessed as protection against maximal electroshock-induced seizures at 30 mg/kg, po measured after 0.25 hr; format: functional; procedure, shortened: as §1
[26] = tested on: Rattus norvegicus; experiment: Neurotoxicity in po dosed albino Sprague-Dawley rat assessed as time to peak effect by rotorod test; format: toxicity, organism-based; conditions: in vivo
[27] = tested on: Rattus norvegicus; experiment: Anticonvulsant activity against […] subcutaneous pentylenetetrazole-induced convulsion in po dosed albino Sprague-Dawley rat assessed as time to peak effect; format: functional
[28] = tested on: Rattus norvegicus; experiment: Anticonvulsant activity in albino Sprague-Dawley rat assessed as protection against maximal electroshock-induced seizures at 30 mg/kg, po measured after 0.5 hr; format: functional; procedure, shortened: as §1
[29] = tested on: Rattus norvegicus; experiment: Anticonvulsant activity against maximal electroshock-induced seizures in po dosed albino Sprague-Dawley rat assessed as time to peak effect; format: functional
[30] = tested on: Mus musculus; experiment: Anticonvulsant activity in albino CF1 mouse assessed as protection against subcutaneous pentylenetetrazole-induced convulsion at 300 mg/kg, ip measured after 4 hrs; format: functional, organism-based; design: dose 300 mg/kg; procedure, shortened: as §2
[31] = tested on: Mus musculus; experiment: Neurotoxicity in ip dosed albino CF1 mouse assessed as minimum motor impairment in half or more animals measured after 4 hrs by rotorod test; format: toxicity, organism-based; conditions: in vivo; procedure, shortened: as §2
[32] = tested on: Mus musculus; experiment: Anticonvulsant activity in albino CF1 mouse assessed as assessed as protection against 6 Hz psychomotor seizure at 100 mg/kg, ip after 1 hr by minimal clonic seizure test; format: functional; conditions: route intraperitoneal; procedure, shortened: as §3
[33] = tested on: Mus musculus; experiment: Anticonvulsant activity in albino CF1 mouse assessed as assessed as protection against 6 Hz psychomotor seizure at 100 mg/kg, ip after 4 hrs by minimal clonic seizure test; format: functional; conditions: route intraperitoneal; procedure, shortened: as §3
[34] = tested on: Mus musculus; experiment: Anticonvulsant activity in albino CF1 mouse assessed as assessed as protection against 6 Hz psychomotor seizure at 100 mg/kg, ip after 2 hrs by minimal clonic seizure test; format: functional; conditions: route intraperitoneal; procedure, shortened: as §3
[35] = tested on: Mus musculus; experiment: Anticonvulsant activity in albino CF1 mouse assessed as assessed as protection against 6 Hz psychomotor seizure at 100 mg/kg, ip after 0.25 hr by minimal clonic seizure test; format: functional; conditions: route intraperitoneal; procedure, shortened: as §3
[36] = tested on: Mus musculus; experiment: Anticonvulsant activity in albino CF1 mouse assessed as assessed as protection against 6 Hz psychomotor seizure at 100 mg/kg, ip after 0.5 hr by minimal clonic seizure test; format: functional; conditions: route intraperitoneal; procedure, shortened: as §3
[37] = tested on: Mus musculus; experiment: Neurotoxicity in albino CF1 mouse assessed as minimum motor impairment at 300 mg/kg, ip measured after 0.5 hr by rotorod test; format: toxicity, organism-based; design: dose 300 mg/kg, route intraperitoneal; conditions: in vivo; procedure, shortened: as §2

| Structure (SMILES) | Time [3] | Activity [4] | MED [5] | minimal effective dose [6] | Time [7] | Activity [9] | Ratio TD50/ED50 [10] | ED50 [11] | TD50 [12] | Activity [13] | Activity [14] | TD50 [15] | minimal effective dose [20] | Activity [24] | Activity [25] | Time [26] | Time [27] | Activity [28] | Time [29] | Activity [30] | further results |
| --- | --- | --- | --- | --- | --- | --- | --- | --- | --- | --- | --- | --- | --- | --- | --- | --- | --- | --- | --- | --- | --- |
| O=C1CC(c2ccccc2Cl)C(=O)N1CN1CCC(Cc2ccccc2)CC1 (racemic) | 0.5 h | 75% | 300 mg/kg | 100 mg/kg | 0.5 h | inactive | >13.28 | 107 mg/kg | > 500 mg/kg | 25% | Non-toxic | 275 mg/kg | 300 mg/kg | inactive | 25% | 1 h | 1 h | 75% | 1 h |  | ED50 [1]: 37.6 mg/kg; ED50 [2]: 84.6 mg/kg; Activity [8]: 75%; Ratio TD50/ED50 [16]: 3.26; Activity [17]: 25%; Activity [18]: 0%; Activity [19]: 0%; Ratio TD50/ED50 [21]: >4.68; MED [22]: 100 mg/kg; Activity [23]: 0% |
| O=C1NC(=O)C(c2ccccc2)(c2ccccc2)N1 [PHENYTOIN] |  | 75% | 100 mg/kg | 30 mg/kg |  | 75% | >3.6 | > 500 mg/kg | > 100 mg/kg | 75% |  |  | 30 mg/kg | inactive | 25% | 1 h | 1 h | 100% | 1 h | inactive | MED [31]: 100 mg/kg |
| O=C1CC(c2ccccc2)C(=O)N1CN1CCC(Cc2ccccc2)CC1 (racemic) |  |  |  | 300 mg/kg |  |  |  |  |  |  | Non-toxic |  | 100 mg/kg | inactive |  |  |  |  |  | inactive | Activity [32]: 25%; Activity [33]: 0%; Activity [34]: 25%; Activity [35]: 0%; Activity [36]: 0%; Activity [37]: Non-toxic |
| CCCC(CCC)C(=O)O [VALPROIC ACID] |  |  |  |  |  |  |  | 646 mg/kg |  |  |  |  |  |  |  | 1 h | 1 h |  | 1 h |  |  |
| CC[C@@H](C(N)=O)N1CCCC1=O | 1 h |  |  |  | 1 h |  |  |  |  |  |  | > 500 mg/kg |  |  |  |  |  |  |  |  |  |
